Measured values as given in publication PMC8958509 (Journal of Medicinal Chemistry, 2022).
Each block holds one compound with its values, some of them ahead of it.

Legend:
[1] = test system: C. difficile contemporary clinical isolates; assay: MIC against contemporary clinical isolates; format: cell-based, Clostridioides difficile
[2] = test system: C. difficile UNT103-1 (VA11); assay: Hamster C. difficile infection model; format: in vivo, Golden Syrian hamsters
Outline: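 Male Golden Syrian hamsters (80-90 g), singly housed, were infected orally by gavage three times with a sporulation-medium culture diluted to OD600 1 (~1.0 × 10^9 CFU/mL). […] Starting 18 h later (day 2), test compound, comparators or vehicle were given QD by oral gavage for 5 days. Survival was monitored through day 21.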

[3] = test system: H. pylori contemporary clinical isolates; assay: MIC against contemporary clinical isolates; format: cell-based, Helicobacter pylori
[4] = test system: G. vaginalis contemporary clinical isolates; assay: MIC against contemporary clinical isolates; format: cell-based, Gardnerella vaginalis
[5] = test system: H. pylori MMX 3719; assay: Spontaneous resistance frequency and MPC; format: cell-based, Helicobacter pylori
[6] = test system: C. difficile MMX 4381; assay: Spontaneous resistance frequency and MPC; format: cell-based, Clostridioides difficile
[7] = test system: G. Vaginalis MMX 5973; assay: Spontaneous resistance frequency and MPC; format: cell-based, Gardnerella vaginalis
[8] = Tissue distribution; format: in vivo, Sprague–Dawley rats
[9] = test system: H. pylori SS1 (CagA+, VacA+); assay: Mouse H. pylori infection model; format: in vivo, C57/BL6 mice; conditions: 45 mg/kg bid oral, 7 days, day 7
Outline: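 Male C57/BL6 mice (20-25 g) received 0.25 mL gavage inocula on three days (6.40, 6.90, 7.15 log₁₀ CFU). Inocula were 5-day Columbia laked-horse-blood-agar growth suspended in saline to OD530 1.5-2.0. From 7 days post-inoculation, test compound, controls or vehicle were dosed bid by gavage for 7 days. Stomach CFU were counted ~18-20 h post-dose on Dent-supplemented plates (microaerobic, 37 °C, 6-7 days); LOQ <2.35 log₁₀ CFU/stomach.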

[10] = test system: clinical isolates of H. pylori, C. difficile, and G. vaginalis; assay: MIC against contemporary clinical isolates; format: cell-based
[11] = test system: H. pylori Rif-resistant, Mtz-resistant strains; assay: MIC comparison, H. pylori resistant mutant panel; format: cell-based, Helicobacter pylori
[12] = C. difficile isolates China (N = 46)
[13] = C. difficile isolates USA (N = 50)
[14] = H. pylori isolates China (N = 49)
[15] = H. pylori MMX 3719, conc. 0.5 μg/mL
[16] = H. pylori MMX 3719, conc. 1 μg/mL
[17] = H. pylori MMX 3719, conc. 2 μg/mL
[18] = H. pylori MMX 3719, conc. 4 μg/mL
[19] = C. difficile MMX 4381, conc. 1 μg/mL
[20] = C. difficile MMX 4381, conc. 2 μg/mL
[21] = C. difficile MMX 4381, conc. 4 μg/mL
[22] = G. Vaginalis MMX 5973, conc. 0.5 μg/mL
[23] = G. Vaginalis MMX 5973, conc. 1 μg/mL
[24] = G. Vaginalis MMX 5973, conc. 2 μg/mL
[25] = G. Vaginalis MMX 5973, conc. 4 μg/mL

Compound: Cc1ncc([N+](=O)[O-])n1CCO [metronidazole, reference compound]
MIC range [1, 12]: ≤0.06 to 32 µg/mL | MIC range [1, 13]: 0.12 to 4 µg/mL | mortality ([2]; 100 mg/kg QD oral, by day 4): 100%

Compound: CO[C@H]1/C=C/O[C@@]2(C)Oc3c(C)c(O)c4c(c3C2=O)C2=NC3(CCN(CCn5c([N+](=O)[O-])cnc5C)CC3)NC2=C(NC(=O)/C(C)=C\C=C\[C@H](C)[C@H](O)[C@@H](C)[C@@H](O)[C@@H](C)[C@H](OC(C)=O)[C@@H]1C)C4=O [Compound 10, 4-Deoxy-3,4-[2-spiro-[1-[2-(2-methyl-5-nitro-imidazol-1-yl)ethyl]-piperidin-4-yl]]-(1H)-imidazo-(2,5-dihydro)rifamycin S]
MIC range [3, 14]: ≤2 to 1000 ng/mL | MIC range ([3]; H. pylori isolates USA (N = 200)): ≤1 to 2000 ng/mL | MIC range [1, 12]: ≤0.06 to 2 µg/mL | MIC range [1, 13]: ≤0.002 to 4 µg/mL | MIC range ([4]; G. vaginalis isolates China (N = 24)): ≤4 to 60 ng/mL | MIC range ([4]; G. vaginalis isolates USA (N = 101)): ≤4 to 60 ng/mL | spontaneous frequency of mutation ([5]; H. pylori MMX 3719, all concentrations tested): < 5 × 10^–9 μg/mL | resistant colonies identified, mean [5, 15]: 0 | resistant colonies identified, test 1 [5, 15]: 0 | resistant colonies identified, test 2 [5, 15]: 0 | spontaneous resistance frequency ([5]; H. pylori MMX 3719, conc. 0.5 μg/mL, inoculum 1.90 × 10^8 CFU): <5 × 10^–9 | resistant colonies identified, mean [5, 16]: 0 | resistant colonies identified, test 1 [5, 16]: 0 | resistant colonies identified, test 2 [5, 16]: 0 | spontaneous resistance frequency [5, 16]: <5 × 10^–9 | resistant colonies identified, mean [5, 17]: 0 | resistant colonies identified, test 1 [5, 17]: 0 | resistant colonies identified, test 2 [5, 17]: 0 | spontaneous resistance frequency [5, 17]: <5 × 10^–9 | resistant colonies identified, mean [5, 18]: 0 | resistant colonies identified, test 1 [5, 18]: 0 | resistant colonies identified, test 2 [5, 18]: 0 | spontaneous resistance frequency [5, 18]: <5 × 10^–9 | resistant colonies identified, test 1 ([6]; C. difficile MMX 4381, conc. 0.5 μg/mL): 0 | spontaneous resistance frequency ([6]; C. difficile MMX 4381, conc. 0.5 μg/mL, inoculum 1.23 × 10^9 CFU): 8 × 10^–10 | resistant colonies identified, mean [6, 19]: 0 | resistant colonies identified, test 1 [6, 19]: 0 | resistant colonies identified, test 2 [6, 19]: 0 | spontaneous resistance frequency [6, 19]: <8 × 10^–10 | resistant colonies identified, mean [6, 20]: 0 | resistant colonies identified, test 1 [6, 20]: 0 | resistant colonies identified, test 2 [6, 20]: 0 | spontaneous resistance frequency [6, 20]: <8 × 10^–10 | resistant colonies identified, mean [6, 21]: 0 | resistant colonies identified, test 1 [6, 21]: 0 | resistant colonies identified, test 2 [6, 21]: 0 | spontaneous resistance frequency [6, 21]: <8 × 10^–10 | spontaneous frequency of mutation ([6]; C. difficile MMX 4381, lowest concentration tested): 8 × 10^–10 | resistant colonies identified, mean [7, 22]: 0 | resistant colonies identified, test 1 [7, 22]: 0 | resistant colonies identified, test 2 [7, 22]: 0 | spontaneous resistance frequency ([7]; G. Vaginalis MMX 5973, conc. 0.5 μg/mL, inoculum 4.50 × 10^8 CFU): <2 × 10^–9 | resistant colonies identified, mean [7, 23]: 0 | resistant colonies identified, test 1 [7, 23]: 0 | resistant colonies identified, test 2 [7, 23]: 0 | spontaneous resistance frequency [7, 23]: <2 × 10^–9 | resistant colonies identified, mean [7, 24]: 0 | resistant colonies identified, test 1 [7, 24]: 0 | resistant colonies identified, test 2 [7, 24]: 0 | spontaneous resistance frequency [7, 24]: <2 × 10^–9 | resistant colonies identified, mean [7, 25]: 0 | resistant colonies identified, test 1 [7, 25]: 0 | resistant colonies identified, test 2 [7, 25]: 0 | spontaneous resistance frequency [7, 25]: <2.00 × 10^–9 | spontaneous frequency of mutation ([7]; G. vaginalis MMX 5973, all concentrations tested): < 2 × 10^–9 μg/mL | TNP-2198 concentration ([8]; ascites fluid, 24 h): BLOQ | TNP-2198 concentration ([8]; brain, 12 h): BLOQ | TNP-2198 concentration ([8]; brain, 24 h): BLOQ | TNP-2198 concentration ([8]; plasma, 24 h): BLOQ | TNP-2198 concentration ([8]; stomach content, 0.5 h): 3,264,000 ng/g | TNP-2198 concentration ([8]; stomach content, 2 h): 1,750,320 ng/g | TNP-2198 concentration ([8]; vaginal tissue, 24 h): BLOQ | mean bacterial stomach titer [9]: 1.70 log10 CFU | mortality ([2]; 5 mg/kg QD oral, days 7–9): 10–30% | survival ([2]; 5 mg/kg QD oral, during the 5-day dosing regimen): 100% | survival ([2]; 15 mg/kg QD oral days 2–6, through day 21): 100% | survival ([2]; 45 mg/kg QD oral days 2–6, through day 21): 100% | MIC90 [10]: < 1 µg/mL | fold more active than the 1:1 molar combination of the parent drugs ([11]; Mtz-resistant strain (CB1573)): 1- to 125 fold | fold more active than the 1:1 molar combination of the parent drugs ([11]; Rif-resistant strains (CB1902, CB1903 and CB1614)): 4- to 128 fold | fold more active than Rif, Rbt, or Mtz ([11]; dual Rif-resistant, Mtz-resistant strains (CB1771 and CB1893)): 32- to 64 fold

MIC range [3, 14]: ≤60 to 64000 ng/mL
Compound: CO[C@H]1/C=C/O[C@@]2(C)Oc3c(C)c(O)c4c(O)c(c(/C=N/N5CCN(C)CC5)c(O)c4c3C2=O)NC(=O)/C(C)=C\C=C\[C@H](C)[C@H](O)[C@@H](C)[C@@H](O)[C@@H](C)[C@H](OC(C)=O)[C@@H]1C [rifampin, reference compound]
